Most compounds without a hit are left out; they make up all but 2.1% or so of the library.
APJ ag: agonists of human apelin receptor APJ, primary screen, CHO-K1 cells, PathHunter beta-arrestin, luminescence | 0% DMSO wells, 100% apelin | activation, % at 20 µM | 330,000 compounds, 0.11% hits | P35414;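 active means activation more than six SD over the plate average, tested at 20 µM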;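 further: 0% = DMSO alone and 100% = apelin-13 at 10 nM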
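Assay system: engineered CHO-K1 APJ arrestin reporter cells; Amount: 1000 CHO-K1 reporter cells seeded per well; Dosing: one dose, 20 µM compound, 1% DMSO; Times: compound stimulation 90 min at 25 °C, detection 60 min; Measured by: luminescent beta-gal fragment complementation, chemiluminescent substrate; Read-out: APJ–arrestin association signal; Controls: DMSO vs Apelin-13 10 nM.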
CXCR6 inh: CXCR6 receptor inhibitors, primary screen, cell-based, beta-arrestin, luminescence, CHO-K1 PathHunter, 1536-well. C-X-C chemokine receptor type 6 (Homo sapiens), O00574. inhibition, % at 20 µM. 360,000 compounds, 0.36% hits; in the data active means inhibition above about 34%, passing the limit was not always enough;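 further: antagonist mode with CXCL16 agonist at 10 nM final; 0% = 10 nM CXCL16 with DMSO and 100% = unstimulated wells without agonist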
Target sequence (O00574 whole entry, looked up): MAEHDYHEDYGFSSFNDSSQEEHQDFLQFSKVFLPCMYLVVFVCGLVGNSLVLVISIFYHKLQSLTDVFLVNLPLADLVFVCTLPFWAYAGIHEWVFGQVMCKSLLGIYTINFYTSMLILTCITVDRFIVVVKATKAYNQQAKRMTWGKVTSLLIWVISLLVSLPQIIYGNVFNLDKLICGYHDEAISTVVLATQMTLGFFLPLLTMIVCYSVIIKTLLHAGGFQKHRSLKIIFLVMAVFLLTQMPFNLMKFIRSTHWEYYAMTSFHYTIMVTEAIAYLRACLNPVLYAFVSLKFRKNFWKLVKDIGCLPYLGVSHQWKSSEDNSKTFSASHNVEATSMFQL
CCR6 antag: CCR6 receptor antagonists, primary screen, cell-based, CHO-K1, luminescence, beta-arrestin, uHTS; CHO-K1 CCR6 PathHunter beta-arrestin, CCL20-stimulated; C-C chemokine receptor type 6 (Homo sapiens), P51684; inhibition, % at 20 µM; 340,000 compounds, 0.49% hits;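 active means compounds whose inhibition of the agonist-driven luminescence signal at 20 µM reaches about 50%, limit read from the data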;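 further: cells stimulated with CCL20 at 14 nM final; plate controls were DMSO with CCL20 for no effect and DMSO without agonist for full effect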
HTR2A ag: mouse Htr2a agonists via beta-arrestin recruitment, primary screen, cell-based, luminescence | activation, % at 7.6 µM | AID 624169, 2012 | 5-hydroxytryptamine receptor 2A (Mus musculus), P35363 | 360,000 compounds, 0.66% hits | CHO-K1 mHTR2A beta-arrestin complementation; percent of 30 µM serotonin response;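 active means activation above a run cutoff, the mean activation of all tested compounds plus 3 SD, cut at about 14% in these data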;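 further: 0% = plate median of compound wells and 100% = 30 µM serotonin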
APJ antag: antagonists of human apelin receptor APJ, primary screen, CHO-K1 cells, beta-arrestin complementation, luminescence | P35414 | inhibition, % at 20 µM | 330,000 compounds, 0.32% hits;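 active means inhibition above about 40% at 20 µM, limit read from the data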;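 further: cells challenged with 10 nM apelin-13 agonist together with compound; plate controls were apelin-13 plus DMSO wells for no effect and DMSO wells lacking apelin-13 for full effect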
EBI2 antag: EBI2 receptor antagonists, beta-arrestin recruitment, primary screen, cell-based, luminescence, 7a,25-OHC stimulation, uHTS; inhibition, % at 5 µM; 360,000 compounds, 0.81% hits; G-protein coupled receptor 183 (Homo sapiens), P32249; 7a,25-OHC stimulated; AID 651636, 2012; in the data active means inhibition above about 38%;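 further: enzyme fragment complementation signal reports receptor beta-arrestin coupling in cells; 0% = agonist plus DMSO wells and 100% = wells without agonist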
Target sequence (P32249 whole entry, looked up, the tested form may be a part): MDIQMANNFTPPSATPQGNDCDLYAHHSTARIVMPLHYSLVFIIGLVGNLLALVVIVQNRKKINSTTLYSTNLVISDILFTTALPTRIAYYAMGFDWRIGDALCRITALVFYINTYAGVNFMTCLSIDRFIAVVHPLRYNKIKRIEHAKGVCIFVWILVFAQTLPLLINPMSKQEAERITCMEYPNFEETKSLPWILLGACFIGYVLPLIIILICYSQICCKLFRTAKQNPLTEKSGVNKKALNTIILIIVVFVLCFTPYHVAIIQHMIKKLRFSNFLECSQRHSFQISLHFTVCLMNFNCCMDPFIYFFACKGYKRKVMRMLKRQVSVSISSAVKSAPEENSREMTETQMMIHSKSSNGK
APJ antag confirm: APJ antagonists blocking beta-arrestin recruitment, confirmation, cell-based, luminescence, single concentration, uHTS hits | shares compounds with APJ antag | antagonist mode | inhibition, % at 20 µM | 950 compounds, 66% hits | AID 2766, 2010; in the data active means inhibition above about 50%
CXCR6 confirm: CXCR6 receptor antagonists, confirmation, cell-based, single concentration, beta-arrestin, luminescence. inhibition, % at 20 µM. CHO-K1 CXCR6 PathHunter beta-arrestin. 700 compounds, 65% hits. shares compounds with CXCR6 inh;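 active means mean inhibition over four retests above 40%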;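 further: receptor stimulated with 10 nM CXCL16 agonist; beta-galactosidase fragment complementation upon beta-arrestin recruitment to receptor; plate controls were CXCL16 plus DMSO for no effect and DMSO without CXCL16 for full effect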
EBI2 conf: EBI2 antagonist hit retest, beta-arrestin, confirmation, cell-based, single concentration, luminescence, 7a,25-OHC stimulation | 7a,25-OHC antagonism | inhibition, % at 5 µM | 2,400 compounds, 29% hits | shares compounds with EBI2 antag;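 active means inhibition of at least 50%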
EBI2 agonist: EBI2 agonist activity of antagonist hits, confirmation, counter-screen for EBI2 antagonist project, cell-based, single concentration, agonist mode, luminescence. shares compounds with EBI2 antag. EBI2-expressing cells, 60 min; 0% vehicle, 100% 7α,25-dihydroxycholesterol control. activation, % at 5 µM. 2,400 tested, under 10 active. AID 652000, 2013;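 active means activation of at least 50%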
bGal counter: E. coli beta-galactosidase enzyme inhibition, confirmation, counter-screen for EBI2 antagonist project, biochemical, luminescence, single concentration; purified beta-galactosidase, luminescent Galacton Star, 15 min; 2,400 compounds, 1% hits; shares compounds with EBI2 antag; inhibition, % at 5 µM;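 active means replicate-average signal at least 3 plate SD below neutral wells, shown as high inhibition, flagging enzyme-inhibiting false positives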;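 further: 0% = DMSO wells with enzyme and 100% = wells lacking enzyme; higher means stronger loss of beta-gal luminescence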
* marks the source's active call; other numbers are inactive results; nt = no result shown.

SMILES	APJ ag	CXCR6 inh	CCR6 antag	HTR2A ag	APJ antag	EBI2 antag	APJ antag confirm	CXCR6 confirm	others
O=C(NC1CCCCC1)C1CCN(C(=O)c2ccc(-c3ccccc3)cc2)CC1	-4.9	7.9	0.6	-5.6	3.2	37.9	nt	nt
COc1ccccc1C(=O)NNC(=S)NC(=O)c1cccs1	-5.5	53.1*	nt	-6.2	42.2*	3.0	68.3*	58.3*
CC(=O)Nc1ccc(S(=O)(=O)Oc2ccc3c(c2)C(C)=CC(C)(C)N3)cc1	5.2	nt	nt	nt	-35.9	nt	nt	nt
C/C(=N\NC(=O)c1cc2ccccc2cc1O)c1ccccn1	-19.6	17.9	19.9	0.8	44.1*	50.5*	29.7	nt	EBI2 conf=75.5*;EBI2 agonist=-2.2;bGal counter=-1.9
CCN(CC)C(=O)C1=C(C)N(Cc2ccc(F)cc2)C(=O)C(CC(=O)NC(c2ccccc2)c2ccccc2)C1 (stereo not drawn)	nt	1.9	nt	0.9	nt	6.0	nt	nt
Cc1ccc(NC(=O)c2cc(S(=O)(=O)N3CCOCC3)ccc2Cl)cc1S(=O)(=O)N1CCOCC1	nt	-3.9	-4.6	-3.2	nt	-2.3	nt	nt
Cn1c(=O)n(C)c2cc([N+](=O)[O-])c(N3CCN(C(=O)c4cccc(Cl)c4)CC3)cc21	-13.5	51.8*	64.6*	-11.1	52.6*	27.2	83.6*	46.1*
COC(=O)c1ccc(C)c(-n2c(=O)n(Cc3ccccc3)c(=O)c3[nH]cnc32)c1	-9.5	66.5*	64.1*	-11.2	60.6*	21.8	122.2*	48.7*
COc1cc(C2C(C#N)=C(N)Oc3n[nH]c(-c4cccs4)c32)cc(OC)c1O (stereo not drawn)	-3.8	48.6*	59.2*	7.1	46.9*	-4.0	47.1	51.0*
COc1ccc(C(C(=O)NCc2ccccc2)N(Cc2cccnc2)C(=O)c2snc(C(N)=O)c2N)cc1OC (stereo not drawn)	-1.0	-5.6	-1.0	1.2	13.9	-8.5	nt	nt
Cc1ccc(CN2C(=O)C(Cc3ccccc3)Nc3ncnc(N4CCN(c5ccccc5)CC4)c32)cc1 (stereo not drawn)	-20.8	74.2*	80.3*	-31.3	73.5*	59.9*	111.3*	72.0*	EBI2 conf=61.7*;EBI2 agonist=-3.2;bGal counter=37.4*
COc1ccccc1C(=O)Nc1ccnn1C1CCN(Cc2ccc3nonc3c2)CC1	-0.7	-13.8	8.9	-7.1	6.5	-12.1	nt	nt
CCn1c(=O)c([N+](=O)[O-])c(Cl)c2ccccc21	-7.7	102.0*	100.0*	-9.2	93.9*	33.4	101.6*	95.8*
O=C(Nc1nnc(SCc2ccc(F)cc2)s1)c1ccccn1	-11.7	43.5*	69.6*	-7.0	77.9*	66.6*	46.4	49.6*
CCc1cc2c(=O)[nH]c(-c3ccccn3)nc2s1	-6.3	48.9*	86.8*	-7.3	78.2*	50.0*	70.4*	69.3*
CCCOc1cccc(-c2cc(C(=O)N/N=C/c3ccccn3)c3ccccc3n2)c1	-11.8	57.1*	70.4*	-18.0	47.6*	48.1*	54.2*	45.5*	EBI2 conf=60.6*;EBI2 agonist=0.2;bGal counter=2.0
NC(=O)COc1ccccc1C1=NO[C@@](CC(=O)O)(C(=O)Nc2ccc3c(c2)OCCO3)C1	-1.5	-6.1	2.8	7.1	6.4	6.0	nt	nt
O=C(COC(=O)c1ccc(Cl)nc1)Nc1ccc(N2CCCCC2)cc1	-2.7	0.1	4.7	-0.1	5.1	-9.0	nt	nt
O=C(/C=C/c1ccco1)NCCc1ccccc1	-0.5	11.1	21.9	2.0	18.9	3.0	nt	nt
Cn1c2ccccc2c2cc([N+](=O)[O-])ccc21	-2.5	8.6	3.6	1.8	9.1	3.9	nt	nt
O=C1C(Cc2ccccc2)Nc2ncnc(N3CCN(c4ccccc4)CC3)c2N1Cc1ccc(Br)cc1 (stereo not drawn)	-12.3	74.5*	86.8*	-30.1	81.7*	74.8*	118.3*	79.1*	EBI2 conf=70.6*;EBI2 agonist=-4.0;bGal counter=41.3*
Cc1ccc(CS(=O)(=O)c2ncc(Cl)c(C(=O)Nc3ccc(OC(F)F)cc3)n2)cc1	-4.8	75.7*	71.1*	-2.9	42.1*	42.9	51.8*	67.3*
C/C(=N\NC(=O)c1ccc(F)cc1)c1ccccn1	-11.1	71.6*	80.2*	-5.2	60.2*	64.1*	87.2*	85.7*	EBI2 conf=84.0*;EBI2 agonist=-2.1;bGal counter=-9.9
Cc1cccc(CSc2cccc3cccnc23)c1	-14.3	65.7*	72.1*	-6.1	56.3*	45.0*	84.0*	74.3*
CCOc1ccc(N(CC(=O)Nc2ccccc2C(=O)N2CCOCC2)S(=O)(=O)c2ccc(F)cc2)cc1	-4.1	70.4*	3.1	-1.0	2.7	-0.1	nt	-4.6
COc1ccccc1NC(=O)C1CCCN(c2cnccn2)C1 (stereo not drawn)	5.5	-3.7	-0.2	2.8	20.3	-5.1	nt	nt
CSc1nc(N)nc2c1ncn2CC(=O)NCCCN1CCCC1=O	-2.5	4.9	12.7	3.8	5.1	-4.0	nt	nt
O=S(=O)(Nc1ccccc1-c1ccccc1)c1ccccc1	nt	5.8	27.5	-4.9	nt	8.8	nt	nt
CC1CCc2c(sc3ncnc(NCc4cccnc4)c23)C1 (stereo not drawn)	-3.5	5.6	12.0	2.2	14.3	4.2	nt	nt
